The test system of assay [1] is Schistosoma mansoni. Description: Antischistosomal activity against NMRI mouse juvenile Schistosoma mansoni infection model assessed as reduction of total worm burden at 200 mg/kg, po after 28 days. The class given is functional. Set-up: scale not given: the % may be the effect or the level left. In a few lines:
(§1)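 Juvenile-infection model: mice carrying Liberian-strain S. mansoni got one oral dose at day 21 postinfection, as a suspension in 7% Tween 80/3% ethanol. There were 3–5 per group, plus untreated controls. Necropsy by exsanguination followed 28 days after treatment. Liver and mesenteric-vein worms were collected, sexed and counted. Total and female burden reductions were calculated versus controls, with Kruskal-Wallis testing.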

For assay [2], the system named is Schistosoma mansoni. In words: Antischistosomal activity against NMRI mouse juvenile Schistosoma mansoni infection model assessed as reduction of female worm burden at 200 mg/kg, po after 28 days. It is filed as functional. Also noted: scale not given: the % may be the effect or the level left. A digest of the protocol: as §1
Assay [3] has as its system Schistosoma mansoni. Description: Antischistosomal activity against NMRI mouse juvenile Schistosoma mansoni infection model assessed as number of cured mouse at 200 mg/kg, po after 28 days. It is filed as functional, organism-based. Set-up: dose 200 mg/kg. A digest of the protocol:
as §1

Assay [4] deals with Schistosoma mansoni. In words: Antischistosomal activity against NMRI mouse adult Schistosoma mansoni infection model assessed as reduction of total worm burden at 400 mg/kg, po after 28 days. The class given is functional. Set-up: scale not given: the % may be the effect or the level left. A digest of the protocol:
(§2)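 Mice with a Liberian-strain S. mansoni infection were dosed at 49 days postinfection with a single oral dose of compound suspended in 7% Tween 80/3% ethanol. Groups held 3–5 animals, with untreated controls. At 28 days posttreatment, animals were killed by bleeding. Worms in liver and mesenteric veins were removed, sexed and counted. Reductions were calculated against controls and tested by Kruskal-Wallis.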

The subject of assay [5] is Schistosoma mansoni. In words: Antischistosomal activity against NMRI mouse adult Schistosoma mansoni infection model assessed as reduction of female worm burden at 400 mg/kg, po after 28 days. It is filed as functional. Also noted: scale not given: the % may be the effect or the level left. A digest of the protocol: as §2
Assay [6] deals with Schistosoma mansoni. In words: Antischistosomal activity against Syrian golden hamster juvenile Schistosoma mansoni infection model assessed as reduction of total worm burden at 50 mg/kg, po after 28 days. It is filed as functional. Also noted: scale not given: the % may be the effect or the level left. In a few lines:
(§3)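 Hamsters infected with Liberian-strain S. mansoni were treated once orally at 21 days (juvenile lines) or 49 days (adult lines) postinfection. Doses were 50, 100 or 200 mg/kg, in 7% Tween 80/3% ethanol suspension. Groups had 3–4 animals, with untreated controls. After 28 days, animals were bled out. Worms from liver and mesenteric veins were sexed and counted, and cures and burden reductions versus controls were recorded (Kruskal-Wallis).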

The subject of assay [7] is Schistosoma mansoni. Description: Antischistosomal activity against Syrian golden hamster juvenile Schistosoma mansoni infection model assessed as reduction of female worm burden at 50 mg/kg, po after 28 days. The class given is functional. Also noted: scale not given: the % may be the effect or the level left. In a few lines: as §3
The test system of assay [8] is Schistosoma mansoni. In words: Antischistosomal activity against Syrian golden hamster juvenile Schistosoma mansoni infection model assessed as reduction of total worm burden at 100 mg/kg, po after 28 days. The class given is functional. Also noted: scale not given: the % may be the effect or the level left. A digest of the protocol:
as §3

The test system of assay [9] is Schistosoma mansoni. In words: Antischistosomal activity against Syrian golden hamster juvenile Schistosoma mansoni infection model assessed as reduction of female worm burden at 100 mg/kg, po after 28 days. It is filed as functional. Also noted: scale not given: the % may be the effect or the level left. A digest of the protocol: as §3
Assay [10] concerns Schistosoma mansoni. In words: Antischistosomal activity against Syrian golden hamster juvenile Schistosoma mansoni infection model assessed as reduction of total worm burden at 200 mg/kg, po after 28 days. The class given is functional. Also noted: scale not given: the % may be the effect or the level left. In a few lines:
as §3

The test system of assay [11] is Schistosoma mansoni. Description: Antischistosomal activity against Syrian golden hamster juvenile Schistosoma mansoni infection model assessed as reduction of female worm burden at 200 mg/kg, po after 28 days. It is filed as functional. Also noted: scale not given: the % may be the effect or the level left. In a few lines:
as §3

The test system of assay [12] is Schistosoma mansoni. In words: Antischistosomal activity against Syrian golden hamster adult Schistosoma mansoni infection model assessed as reduction of total worm burden at 50 mg/kg, po after 28 days. The class given is functional. Set-up: scale not given: the % may be the effect or the level left. A digest of the protocol:
as §3

The subject of assay [13] is Schistosoma mansoni. In words: Antischistosomal activity against Syrian golden hamster adult Schistosoma mansoni infection model assessed as reduction of female worm burden at 50 mg/kg, po after 28 days. Set-up: scale not given: the % may be the effect or the level left. The class given is functional. In a few lines: as §3
Assay [14] relates to Schistosoma mansoni. In words: Antischistosomal activity against Syrian golden hamster adult Schistosoma mansoni infection model assessed as reduction of total worm burden at 100 mg/kg, po after 28 days. The class given is functional. Set-up: scale not given: the % may be the effect or the level left. In a few lines:
as §3

The subject of assay [15] is Schistosoma mansoni. In words: Antischistosomal activity against Syrian golden hamster adult Schistosoma mansoni infection model assessed as reduction of female worm burden at 100 mg/kg, po after 28 days. The class given is functional. Set-up: scale not given: the % may be the effect or the level left. A digest of the protocol: as §3
Assay [16] deals with Schistosoma mansoni. Description: Antischistosomal activity against Syrian golden hamster adult Schistosoma mansoni infection model assessed as reduction of female worm burden at 200 mg/kg, po after 28 days. The class given is functional. Also noted: scale not given: the % may be the effect or the level left. In a few lines:
as §3

Assay [17] deals with Schistosoma mansoni. Description: Antischistosomal activity against NMRI mouse adult Schistosoma mansoni infection model assessed as number of cured mouse at 400 mg/kg, po after 28 days. The class given is functional, organism-based. Also noted: dose 400 mg/kg. A digest of the protocol: as §2
Assay [18] deals with Schistosoma mansoni. Description: Antischistosomal activity against Syrian golden hamster juvenile Schistosoma mansoni infection model assessed as number of cured mouse at 50 mg/kg, po after 28 days. The class given is functional, organism-based. Also noted: dose 50 mg/kg. In a few lines: as §3
Assay [19] has as its system Schistosoma mansoni. Description: Antischistosomal activity against Syrian golden hamster juvenile Schistosoma mansoni infection model assessed as number of cured mouse at 100 mg/kg, po after 28 days. It is filed as functional, organism-based. Also noted: dose 100 mg/kg. A digest of the protocol:
as §3

Assay [20] concerns Schistosoma mansoni. Description: Antischistosomal activity against Syrian golden hamster adult Schistosoma mansoni infection model assessed as number of cured mouse at 50 mg/kg, po after 28 days. It is filed as functional, organism-based. Also noted: dose 50 mg/kg. A digest of the protocol: as §3
Assay [21] concerns Schistosoma mansoni. In words: Antischistosomal activity against Syrian golden hamster adult Schistosoma mansoni infection model assessed as number of cured mouse at 100 mg/kg, po after 28 days. It is filed as functional, organism-based. Also noted: dose 100 mg/kg. In a few lines: as §3
In assay [22] the test system is Schistosoma mansoni. In words: Antischistosomal activity against Syrian golden hamster adult Schistosoma mansoni infection model assessed as number of cured mouse at 200 mg/kg, po after 28 days. It is filed as functional, organism-based. Also noted: dose 200 mg/kg. In a few lines:
as §3

Here are results for three molecules from ChEMBL document CHEMBL1147111, “In vitro and in vivo activities of synthetic trioxolanes against major human schistosome species” (Antimicrob Agents Chemother, 2007).

Active and inactive are the calls of the source. No cut-off for these calls is given here.

Consider `C1CCC2(CC1)COC1(O2)C2CC3CC(C2)CC1C3` (stereo not drawn), for which the Activity with Schistosoma mansoni [1] and in the assay with Schistosoma mansoni [2] was 0% each time. Further, the result in the assay on Schistosoma mansoni [3] was inactive.

As for `Oc1ccc([C@H]2CC[C@]3(CC2)OO[C@]2(O3)C3CC4CC(C3)CC2C4)cc1`, the Activity came to 95.4% in the assay with Schistosoma mansoni [1]; 96.2% in the assay with Schistosoma mansoni [2]; 52.2% with Schistosoma mansoni [4]; 64.9% in the assay with Schistosoma mansoni [5]; 82.7% with Schistosoma mansoni [6]; 78.7% with Schistosoma mansoni [7]. Besides, the Activity with Schistosoma mansoni [8] was found to be 84%; with Schistosoma mansoni [9] it was 80.5%; in the assay with Schistosoma mansoni [10], 86.5%; in the assay with Schistosoma mansoni [11], 86.4%; in the assay on Schistosoma mansoni [12], 46.6%; in the assay with Schistosoma mansoni [13], 36.7%. Besides, the values for the Activity in the assay on Schistosoma mansoni [14], with Schistosoma mansoni [15] and with Schistosoma mansoni [16] were 52.4%, 41.2% and 69.7%, respectively. Moreover, the outcome in the assay on Schistosoma mansoni [17], in the assay on Schistosoma mansoni [3], in the assay on Schistosoma mansoni [18], in the assay on Schistosoma mansoni [19], in the assay on Schistosoma mansoni [20] and with Schistosoma mansoni [21] was inactive. The outcome in the assay with Schistosoma mansoni [22] was inactive.

As for `C1CCC2(CC1)OCC1(O2)C2CC3CC(C2)CC1C3` (stereo not drawn), the Activity in the assay on Schistosoma mansoni [1] stood at 2%; in the assay with Schistosoma mansoni [2] it was 4.8%. Also, the result in the assay with Schistosoma mansoni [3] was inactive.
